# Results collected from several papers.
# Each line is one published result; the experiments were not run side by side.
# Target: Receptor tyrosine-protein kinase erbB-3 (ERBB3, Homo sapiens, UniProt P21860)
SMILES,effect on,method,tested at,remaining binding [%]
O=C(NCC1CCOCC1)c1n[nH]cc1NC(=O)c1c(F)cccc1F,binding,competition with immobilised ligand,1 µM,73
C[C@H](NC(=O)c1cnc2n1[C@](C)(Cc1ccc(C#N)cc1)C(=O)N2c1cc(Cl)c(F)c(Cl)c1)C(=O)NC1(c2ccccn2)CC1,cell-free assay,competition with immobilised ligand,1 µM,100
Cc1cnn2ncc(-c3ccnc(N(C)C)n3)c2c1,binding,,1 µM,100
C=CC(=O)N1CCC(C(=O)NCC(=O)N2CCN(c3nc(-c4cnc(N)nc4C(F)F)nc(N4CCOCC4)n3)CC2)CC1,binding,competition with immobilised ligand,1 µM,84
C[C@H]1CCN(c2nccc(-c3cnn4ncccc34)n2)C1,binding,,1 µM,100
C[C@H](c1ccc(F)cc1)N(Cc1cccc(C(=O)O)c1)C(=O)c1cnc2ccccc2c1,cell-free assay,competition with immobilised ligand,1 µM,68
Cc1cnc(Nc2ccc(C(=O)N3CCC(N4CCCC4)CC3)cc2)nc1-c1cc2ccccc2s1,binding,competition with immobilised ligand,1 µM,89
COc1ccc2c(c1)O[C@H](c1ccc(OC)c(OC)c1)C[C@@H]2NC(=O)C1(c2ccc3c(c2)OC(F)(F)O3)CC1,cell-free assay,competition with immobilised ligand,1 µM,92
COc1cnc(Nc2cccc(S(N)(=O)=O)c2)nc1N1CCN(c2ccccc2)CC1,binding,competition with immobilised ligand,1 µM,88
CCN1CCN(Cc2ccc(C(=O)Nc3ccc(C)c(Oc4ccc5c(c4)CC(=O)N5)c3)cc2C(F)(F)F)CC1,binding,competition with immobilised ligand,1 µM,100
O=C(NCCCN1CCOCC1)c1ccc(Nc2nccc(-c3cc4ccccc4s3)n2)cc1,binding,competition with immobilised ligand,1 µM,86
Cc1noc([C@H]2C[C@@H](c3ccc(C(F)(F)F)cc3)CN(C(=O)N3CCS(=O)(=O)C3)C2)n1,cell-free assay,competition with immobilised ligand,1 µM,100
CC1CCCN1c1nccc(-c2cnn3ncccc23)n1 (stereo not shown),binding,,1 µM,100
O=C(NCc1ncc(C(F)(F)F)cc1Cl)c1ccc2c(c1)C1(CCS(=O)(=O)CC1)[C@H](C1CC1)N2S(=O)(=O)c1ccc(F)cc1,cell-free assay,competition with immobilised ligand,1 µM,100
CN(c1nccc(-c2cnn3ncccc23)n1)C1CC1,binding,,1 µM,100
O=C(c1ccc(Nc2ncc(Cl)c(-c3cc4ccccc4s3)n2)cc1)N1CCC(N2CCCC2)CC1,binding,competition with immobilised ligand,1 µM,81
F[C@@H]1CCN(c2nccc(-c3cnn4ncccc34)n2)C1,binding,,1 µM,100
CC(C)(O)c1cncc(-c2nc3ccc(F)cc3n2C2CC2)c1,cell-free assay,competition with immobilised ligand,1 µM,80
c1cnn2ncc(-c3ccnc(N4CCC45COC5)n3)c2c1,binding,,1 µM,86
Cc1c(C(=O)O)cc(-c2ccc(C3CCNCC3)cc2)c2ccc(-c3ccc(C(F)(F)F)cc3)cc12,binding,competition with immobilised ligand,1 µM,86
N[C@@H]1CCN(c2nccc(-c3cnn4ncccc34)n2)C1,binding,,1 µM,100
c1cncc(-c2cccc(Nc3nccc(NC4CCCCC4)n3)c2)c1,binding,competition with immobilised ligand,10 µM,84
